Assay results of several laboratories.
Observed: cell growth or viability

Compound | cell line | method | tested at | time | notes | quantity | result
COc1ccc(C(=O)Nc2ccc(-n3cc(CNc4nc(OC)nc(OC)n4)nn3)cc2)cc1 | Caco-2 | MTT | – | 72 h | – | IC50 | 722 nM
N#Cc1ccc(Oc2ccc(C(=O)C(Cl)Cl)cc2[N+](=O)[O-])cc1 | NCI-H1650 | MTT | 2.5 µM | – | – | inhibition | 87.6%
COc1nc(NCc2cn(-c3ccc(C(=O)Nc4ccc(Br)cc4)cc3)nn2)nc(OC)n1 | Caco-2 | MTT | – | 72 h | – | IC50 | 674 nM
O=C(O)c1ccccc1Nc1cccc(C(F)(F)F)c1 | NCI-H28 | CCK-8 | – | 72 h | – | GI50 | > 40000 nM
COc1nc(NCc2cn(-c3ccc(C(=O)Nc4ccccc4)cc3)nn2)nc(OC)n1 | Caco-2 | MTT | – | 72 h | – | IC50 | 208 nM
C=C(F)C(=O)N1CCN(c2nc(OC[C@@H]3CCCN3C)nc3c2CCN(c2cccc4cccc(Cl)c24)C3)C[C@@H]1CC#N | UMUC3 | ATP luminescence | – | – | 3D culture | IC50 | 8.43 nM
C[C@@H]1CC[C@@H]([C@](C)(O)Cn2ccnc2)[C@H](OCc2ccccc2)C1 | A2780 | MTT | 30 µM | 72 h | – | inhibition | 39.5%
O=C(NO)c1ccc(CNc2nc3cccc(-c4ccc5c(c4)OCO5)n3n2)cc1 | TK-10 | SRB | – | – | – | GI50 | 520 nM
COc1ccc(COC[C@@](O)(CNCc2ccc(F)cc2)[C@@H]2CC[C@@H](C)C[C@H]2OCc2ccc(OC)cc2)cc1 | A2780 | MTT | 30 µM | 72 h | – | inhibition | 100%
NC(=O)COc1ccc(C(=O)C(Cl)Cl)cc1[N+](=O)[O-] | NCI-H1650 | MTT | 2.5 µM | – | – | inhibition | 1.51%
C=CC(=O)NC1CCN(c2ncc3ncnc(Nc4ccc(Oc5ccc6c(c5)ncn6C)c(C)c4)c3n2)CC1 | HCC44 | – | – | – | – | EC50 | 934 nM
O=C(c1ccc(Oc2ccc(Br)cc2)c([N+](=O)[O-])c1)C(Cl)Cl | NCI-H1650 | MTT | 2.5 µM | – | – | inhibition | 96.1%
C[C@@H]1CC[C@@H]([C@](C)(O)CNCc2cccc(F)c2)[C@H](OCc2ccccc2)C1 | A2780 | MTT | 30 µM | 72 h | – | inhibition | 98.8%
O=C(c1ccc(Oc2cccc(-c3ccccc3)c2)c([N+](=O)[O-])c1)C(Cl)Cl | NCI-H1650 | MTT | 2.5 µM | – | – | inhibition | 97.2%
COc1ccc(COC[C@@](O)(CNCc2ccccc2)[C@@H]2CC[C@@H](C)C[C@H]2OCc2ccc(OC)cc2)cc1 | A2780 | MTT | 10 µM | 72 h | – | inhibition | 98%
O=C1c2ccccc2C(=O)c2c(Oc3ccc(C(=O)C(Cl)Cl)cc3[N+](=O)[O-])cccc21 | NCI-H1650 | MTT | 2.5 µM | – | – | inhibition | 28.7%
C=C(COCc1ccc(OC)cc1)[C@@H]1CC[C@@H](C)C[C@H]1OCc1ccc(OC)cc1 | A2780 | MTT | 30 µM | 72 h | – | inhibition | 27.4%
COc1nc(NCc2cn(-c3ccc(NC(=O)c4ccc([N+](=O)[O-])cc4)cc3)nn2)nc(OC)n1 | Caco-2 | MTT | – | 72 h | – | IC50 | 658 nM
C[C@@H]1CC[C@@H]([C@](C)(O)CNCc2ccccc2)[C@H](OCc2ccccc2)C1 | A2780 | MTT | 30 µM | 72 h | – | inhibition | 94.3%
O=C(c1ccc(Oc2ccc3oc(=O)ccc3c2)c([N+](=O)[O-])c1)C(Cl)Cl | NCI-H1650 | MTT | 2.5 µM | – | – | inhibition | 96.8%
C=CC(=O)c1cccnc1Nc1cccc(C(F)(F)F)c1 | NCI-H28 | CCK-8 | – | 72 h | – | GI50 | 5110 nM
COc1cccc2c1C(=O)c1c(O)c3c(c(O)c1C2=O)C[C@@](O)(C(=O)CO)C[C@@H]3O[C@H]1C[C@H](N)[C@H](O)[C@H](C)O1 | Caco-2 | MTT | 25 µg/mL | 48 h | serum-free | viability | 31.6%
O=C(c1ccc(Oc2ccc(-c3ccccc3)cc2)c([N+](=O)[O-])c1)C(Cl)Cl | NCI-H1650 | MTT | 2.5 µM | – | – | inhibition | 97.5%
C[C@@H]1CC[C@@H]([C@](O)(CNCc2ccccc2)COCc2ccccc2)[C@H](OCc2ccccc2)C1 | A2780 | MTT | 10 µM | 72 h | – | inhibition | 90.4%
CC(=O)Nc1ccc(Oc2ccc(C(=O)C(Cl)Cl)cc2[N+](=O)[O-])cc1 | NCI-H1650 | MTT | 2.5 µM | – | – | inhibition | 97.6%
C[C@@H]1CC[C@@H]([C@](O)(CNCc2ccccc2)COCc2ccc(F)cc2)[C@H](OCc2ccc(F)cc2)C1 | A2780 | MTT | 10 µM | 72 h | – | inhibition | 95.2%
